Measurements from different studies.
Target: Kappa-type opioid receptor (OPRK1, Homo sapiens, UniProt P41145)
Observed: ligand displacement
Concentration: 10 µM

SMILES | method | setting | inhibition
Clc1ccc2c(C3CCN(CCc4c[nH]c5ccccc45)CC3)c[nH]c2c1 | radioligand | – | 79%
c1ccc(C2CCN(c3cnc4c(N5CCOCC5)nccn34)CC2)cc1 | – | – | 6.44%
C[C@H](C(=O)N[C@H]1COc2ccccc2[C@@H]1S(C)(=O)=O)c1ccc(F)cc1 | – | – | 1%
C[C@@H]1N=C(c2ccccc2F)c2cc(Br)ccc2-n2cnc(C(=O)O)c21 | radioligand | – | 62.8%
c1ccc(C(NCCNC(c2ccccc2)c2ccccc2)c2ccccc2)cc1 | – | – | 88%
CCc1ccccc1C(=O)Nc1n[nH]c2c(C)c(F)c(C3C(C#N)=C(C)N(C)C(C)=C3C#N)cc12 | – | – | 16.1%
COc1ccc(C(=O)NCc2cc(C(C)C)no2)cc1OC1CCN(C)CC1 | radioligand | – | 22%
COCc1c(-c2cc3cc(C)cc(OC)c3s2)c2c(N)ncnn2c1CN1CCNC(=O)C1 | radioligand | – | 17%
CC(C)N1CCC[C@H]1CNC(=O)c1cn(C2CCCC2)c(=O)c2c1c1ccccc1n2C | radioligand | – | 5%
C[C@@H]1C[C@H]2O[C@@H]2/C=C\C=C\C(=O)Cc2c(Cl)c(O)cc(O)c2C(=O)O1 | radioligand | cell membranes | -56%
